Assay results from ChEMBL document CHEMBL5030505, “Assessment of NR4A Ligands That Directly Bind and Modulate the Orphan Nuclear Receptor Nurr1” (J Med Chem, 2020).
Active and inactive are the calls of the source. No cut-off for these calls is given here.

Tests used:
Type in all cases: cell-based
SK-N-BE(2) = assay: Cytotoxicity against human SKNBE2 cells assessed as reduction in cell viability at 0.244 to 15.63 uM incubated for 18 hrs by Cell titer-glo assay; settings: dose 0.244-15.63 µM
Procedure, shortened: (§1)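 Cells seeded at 1.5 million per 10-cm dish. Next day they were replated at 10,000 cells/well and rested 4 h. Ligand or vehicle (water, ethanol or DMSO, by ligand) was added in dose-response format in quadruplicate. After 18 h, viability was read by CellTiter-Glo luminescence. Data are mean ± s.e.m., generally representative of 2 independent experiments. One-way ANOVA versus vehicle.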

[1] = molecular target: Nuclear receptor subfamily 4 group A member 2 (Homo sapiens) (UniProt P43354); assay: Modulation of full length human Nurr1 expressed in HEK293T cells co-transfected with luciferase reporter plasmid harboring NurRE response element at 0.244 to 15.63 uM incubated for 18 by luciferase reporter gene assay; settings: dose 0.244-15.63 µM, time 18.0 hrs
Sequence of Nuclear receptor subfamily 4 group A member 2 (Homo sapiens) (P43354 whole entry, the tested form may be a part): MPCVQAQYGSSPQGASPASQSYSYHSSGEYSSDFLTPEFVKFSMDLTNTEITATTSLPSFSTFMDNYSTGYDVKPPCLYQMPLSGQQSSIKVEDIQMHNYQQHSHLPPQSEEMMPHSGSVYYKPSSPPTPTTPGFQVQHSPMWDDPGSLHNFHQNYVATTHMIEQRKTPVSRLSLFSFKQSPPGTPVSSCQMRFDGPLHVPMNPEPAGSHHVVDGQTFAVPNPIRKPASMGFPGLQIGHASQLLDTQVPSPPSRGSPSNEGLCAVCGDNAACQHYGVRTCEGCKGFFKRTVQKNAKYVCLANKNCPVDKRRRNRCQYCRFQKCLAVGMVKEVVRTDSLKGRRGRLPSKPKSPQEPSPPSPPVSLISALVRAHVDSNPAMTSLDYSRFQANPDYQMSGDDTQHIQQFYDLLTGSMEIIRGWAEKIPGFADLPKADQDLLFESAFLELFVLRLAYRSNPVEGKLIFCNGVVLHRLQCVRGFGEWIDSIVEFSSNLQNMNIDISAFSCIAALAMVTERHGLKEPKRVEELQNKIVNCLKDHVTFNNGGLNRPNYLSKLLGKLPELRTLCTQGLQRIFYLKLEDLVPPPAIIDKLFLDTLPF
Procedure, shortened: (§2)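 Full-length Nurr1 plasmid, alone (2 μg) or 1 μg plus full-length RXRα (1 μg), cotransfected with 3xNBRE- or 3xNurRE-luciferase reporter (6 μg) using Lipofectamine 2000, 18 h. Cells replated at 10,000/well for 4 h. Four ligand concentrations, or vehicle (water, ethanol or DMSO), added in quadruplicate for 18 h. Luciferase read. Fold change vs vehicle, mean ± s.e.m., one-way ANOVA vs vehicle.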

[2] = molecular target: Nuclear receptor subfamily 4 group A member 2 (Homo sapiens) (UniProt P43354); assay: Modulation of full length human Nurr1 expressed in PC12 cells co-transfected with RXRalpha and luciferase reporter plasmid harboring NurRE response element at 0.244 to 15.63 uM incubated for 18 by luciferase reporter gene assay; settings: PC-12, dose 0.244-15.63 µM, time 18.0 hrs
Procedure, shortened: (§3)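 PC12 cells were grown at 37°C and 5% CO2 in […] medium with 15% horse serum and 2.5% FBS. They were transfected with full-length Nurr1 (1 μg) plus full-length RXRα (1 μg) and 3xNBRE- or 3xNurRE-luciferase reporter (6 μg) for 18 h, then replated at 10,000 cells/well for 4 h. Ligand or vehicle (water, ethanol or DMSO) was added in quadruplicate for 18 h. Luminescence was read as fold change over vehicle. Results are mean ± s.e.m., n=4, from 2 independent experiments, analysed by one-way ANOVA against vehicle.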

[3] = molecular target: Nuclear receptor subfamily 4 group A member 2 (Homo sapiens) (UniProt P43354); assay: Modulation of full length human Nurr1 expressed in PC12 cells co-transfected with luciferase reporter plasmid harboring NurRE response element at 0.244 to 15.63 uM incubated for 18 by luciferase reporter gene assay; settings: PC-12, dose 0.244-15.63 µM
Procedure, shortened: (§4)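 Here PC12 cells (FK-12 medium, 15% horse serum, 2.5% FBS, 37°C, 5% CO2) received full-length Nurr1 (2 μg) without RXRα, plus 3xNBRE- or 3xNurRE-luciferase reporter (6 μg), for 18 h. Cells were replated at 10,000/well for 4 h, then treated with ligand or vehicle in quadruplicate for 18 h. Luciferase luminescence was normalized to vehicle-treated cells. Results are mean ± s.e.m. (n=4) from 2 independent experiments, with one-way ANOVA against vehicle.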

[4] = molecular target: Nuclear receptor subfamily 4 group A member 2 (Homo sapiens) (UniProt P43354); assay: Modulation of full length human Nurr1 expressed in PC12 cells co-transfected with RXRalpha and luciferase reporter plasmid harboring NBRE response element at 0.244 to 15.63 uM incubated for 18 by luciferase reporter gene assay; settings: PC-12, dose 0.244-15.63 µM, time 18.0 hrs; procedure, shortened: as §3
[5] = molecular target: Nuclear receptor subfamily 4 group A member 2 (Homo sapiens) (UniProt P43354); assay: Modulation of full length human Nurr1 expressed in HEK293T cells co-transfected with RXRalpha and luciferase reporter plasmid harboring NurRE response element at 0.244 to 15.63 uM incubated for 18 by luciferase reporter gene assay; settings: dose 0.244-15.63 µM, time 18.0 hrs; procedure, shortened: as §2
[6] = molecular target: Nuclear receptor subfamily 4 group A member 2 (Homo sapiens) (UniProt P43354); assay: Modulation of full length human Nurr1 expressed in SKNBE(2) cells co-transfected with RXRalpha and luciferase reporter plasmid harboring NBRE response element at 0.244 to 15.63 uM incubated for 18 by luciferase reporter gene assay; settings: SKNBE2, dose 0.244-15.63 µM
Procedure, shortened: (§5)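 SK-N-BE(2)-C cells were kept in 1:1 EMEM/F12 with 10% FBS at 37°C and 5% CO2. They were cotransfected with full-length Nurr1 (1 μg), full-length RXRα (1 μg) and 3xNBRE- or 3xNurRE-luc reporter (6 μg) for 18 h, replated at 10,000 cells/well for 4 h, and then treated with ligand or vehicle in quadruplicate for 18 h. The readout was luciferase luminescence as fold over vehicle, reported as mean ± s.e.m. (n=4) from 2 independent experiments, one-way ANOVA.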

[7] = molecular target: Nuclear receptor subfamily 4 group A member 2 (Homo sapiens) (UniProt P43354); assay: Modulation of full length human Nurr1 expressed in SKNBE(2) cells co-transfected with RXRalpha and luciferase reporter plasmid harboring NurRE response element at 0.244 to 15.63 uM incubated for 18 by luciferase reporter gene assay; settings: SKNBE2, dose 0.244-15.63 µM, time 18.0 hrs; procedure, shortened: as §5
PC-12 [8] = assay: Cytotoxicity against rat PC-12 cells assessed as reduction in cell viability at 0.244 to 15.63 microM incubated for 18 hrs by Cell titer-glo assay; settings: pc-12, 18 h, dose 0.244-15.63 µM; procedure, shortened: as §1
[9] = molecular target: Nuclear receptor subfamily 4 group A member 2 (Homo sapiens) (UniProt P43354); assay: Modulation of full length human Nurr1 expressed in HEK293T cells co-transfected with luciferase reporter plasmid harboring NBRE response element at 0.244 to 15.63 uM incubated for 18 by luciferase reporter gene assay; settings: dose 0.244-15.63 µM, time 18.0 hrs; procedure, shortened: as §2
PC-12 [10] = assay: Modulation of Gal4-fused VP16 expressed in PC12 cells co-transfected with UAS repoter gene assessed as decrease in luciferase activity at 0.244 to 15.63 uM incubated for 18 hrs by luciferase reporter gene assay; settings: Human alphaherpesvirus 2, filed as modulator, dose 0.244-15.63 µM
Procedure, shortened: (§6)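 Cells in 10-cm dishes were transfected with Gal4-VP16 expression plasmid (2 μg) plus 5xUAS-luciferase reporter (2 μg) for 18 h. They were replated at 10,000 cells/well for 4 h, then given ligand or vehicle (water, ethanol or DMSO) in quadruplicate for 18 h. Luciferase was read with Britelite Plus. Fold change is versus vehicle-treated cells, with one-way ANOVA versus vehicle.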

[11] = molecular target: Nuclear receptor subfamily 4 group A member 2 (Homo sapiens) (UniProt P43354); assay: Modulation of full length human Nurr1 expressed in PC12 cells co-transfected with luciferase reporter plasmid harboring NBRE response element at 0.244 to 15.63 uM incubated for 18 by luciferase reporter gene assay; settings: PC-12, dose 0.244-15.63 µM, time 18.0 hrs; procedure, shortened: as §4
[12] = molecular target: Nuclear receptor subfamily 4 group A member 2 (Homo sapiens) (UniProt P43354); assay: Modulation of full length human Nurr1 expressed in SKNBE(2) cells co-transfected with luciferase reporter plasmid harboring NurRE response element at 0.244 to 15.63 uM incubated for 18 by luciferase reporter gene assay; settings: SKNBE2, dose 0.244-15.63 µM, time 18.0 hrs
[13] = molecular target: Nuclear receptor subfamily 4 group A member 2 (Homo sapiens) (UniProt P43354); assay: Modulation of full length human Nurr1 expressed in HEK293T cells co-transfected with RXRalpha and luciferase reporter plasmid harboring NBRE response element at 0.244 to 15.63 uM incubated for 18 by luciferase reporter gene assay; settings: dose 0.244-15.63 µM, time 18.0 hrs; procedure, shortened: as §2
HEK-293T = assay: Cytotoxicity against human HEK293T cells assessed as reduction in cell viability at 0.244 to 15.63 microM incubated for 18 hrs by Cell titer-glo assay; settings: dose 0.244-15.63 µM; procedure, shortened: as §1
[14] = molecular target: Nuclear receptor subfamily 4 group A member 2 (Homo sapiens) (UniProt P43354); assay: Modulation of full length human Nurr1 expressed in SKNBE(2) cells co-transfected with luciferase reporter plasmid harboring NBRE response element at 0.244 to 15.63 uM incubated for 18 by luciferase reporter gene assay; settings: SKNBE2, dose 0.244-15.63 µM
HEK293T = assay: Modulation of Gal4-fused VP16 expressed in HEK293T cells co-transfected with UAS repoter gene assessed as decrease in luciferase activity at 0.244 to 15.63 uM incubated for 18 hrs by luciferase reporter gene assay; settings: Human alphaherpesvirus 2, filed as modulator, dose 0.244-15.63 µM; procedure, shortened: as §6
SKNBE2 = assay: Modulation of Gal4-fused VP16 expressed in SKNBE(2) cells co-transfected with UAS repoter gene assessed as decrease in luciferase activity at 0.244 to 15.63 uM incubated for 18 hrs by luciferase reporter gene assay; settings: Human alphaherpesvirus 2, filed as modulator, dose 0.244-15.63 µM; procedure, shortened: as §6
[15] = molecular target: Nuclear receptor subfamily 4 group A member 2 (Homo sapiens) (UniProt P43354); assay: Modulation of full length human Nurr1 expressed in SKNBE(2) cells co-transfected with luciferase reporter plasmid harboring NurRE response element assessed as decrease in luciferase activity at 0.244 to 15.63 uM incubated for 18 by luciferase reporter gene assay; settings: SKNBE2, filed as modulator, dose 0.244-15.63 µM, time 18.0 hrs
[16] = molecular target: Nuclear receptor subfamily 4 group A member 2 (Homo sapiens) (UniProt P43354); assay: Modulation of full length human Nurr1 expressed in HEK293T cells co-transfected with RXRalpha and luciferase reporter plasmid harboring NBRE response element assessed as decrease in luciferase activity at 0.244 to 15.63 uM incubated for 18 by luciferase reporter gene assay; settings: filed as modulator, dose 0.244-15.63 µM, time 18.0 hrs; procedure, shortened: as §2
[17] = molecular target: Nuclear receptor subfamily 4 group A member 2 (Homo sapiens) (UniProt P43354); assay: Modulation of full length human Nurr1 expressed in HEK293T cells co-transfected with luciferase reporter plasmid harboring NurRE response element assessed as decrease in luciferase activity at 0.244 to 15.63 uM incubated for 18 by luciferase reporter gene assay; settings: filed as modulator, dose 0.244-15.63 µM, time 18.0 hrs; procedure, shortened: as §2
[18] = molecular target: Nuclear receptor subfamily 4 group A member 2 (Homo sapiens) (UniProt P43354); assay: Modulation of full length human Nurr1 expressed in SKNBE(2) cells co-transfected with RXRalpha and luciferase reporter plasmid harboring NBRE response element assessed as decrease in luciferase activity at 0.244 to 15.63 uM incubated for 18 by luciferase reporter gene assay; settings: SKNBE2, filed as modulator, dose 0.244-15.63 µM, time 18.0 hrs; procedure, shortened: as §5
[19] = molecular target: Nuclear receptor subfamily 4 group A member 2 (Homo sapiens) (UniProt P43354); assay: Modulation of full length human Nurr1 expressed in HEK293T cells co-transfected with luciferase reporter plasmid harboring NBRE response element assessed as decrease in luciferase activity at 0.244 to 15.63 uM incubated for 18 by luciferase reporter gene assay; settings: filed as modulator, dose 0.244-15.63 µM, time 18.0 hrs; procedure, shortened: as §2
[20] = molecular target: Nuclear receptor subfamily 4 group A member 2 (Homo sapiens) (UniProt P43354); assay: Modulation of full length human Nurr1 expressed in SKNBE(2) cells co-transfected with luciferase reporter plasmid harboring NBRE response element assessed as decrease in luciferase activity at 0.244 to 15.63 uM incubated for 18 by luciferase reporter gene assay; settings: SKNBE2, filed as modulator, dose 0.244-15.63 µM, time 18.0 hrs
Procedure, shortened: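 Transfection of SK-N-BE(2)-C cells (1:1 EMEM/F12, 10% FBS, 37°C, 5% CO2) used full-length Nurr1 alone (2 μg, no RXRα) with 3xNBRE- or 3xNurRE-luciferase reporter (6 μg) for 18 h. Cells were replated at 10,000/well for 4 h, then exposed to ligand or vehicle in quadruplicate for 18 h. Luminescence was expressed as fold over vehicle, as mean ± s.e.m. (n=4) from 2 independent experiments, one-way ANOVA against vehicle.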

[21] = molecular target: Nuclear receptor subfamily 4 group A member 2 (Homo sapiens) (UniProt P43354); assay: Modulation of full length human Nurr1 expressed in HEK293T cells co-transfected with RXRalpha and luciferase reporter plasmid harboring NurRE response element assessed as decrease in luciferase activity at 0.244 to 15.63 uM incubated for 18 by luciferase reporter gene assay; settings: filed as modulator, dose 0.244-15.63 µM, time 18.0 hrs; procedure, shortened: as §2
[22] = molecular target: Nuclear receptor subfamily 4 group A member 2 (Homo sapiens) (UniProt P43354); assay: Modulation of full length human Nurr1 expressed in PC12 cells co-transfected with luciferase reporter plasmid harboring NurRE response element assessed as decrease in luciferase activity at 0.244 to 15.63 uM incubated for 18 by luciferase reporter gene assay; settings: PC-12, filed as modulator, dose 0.244-15.63 µM, time 18.0 hrs; procedure, shortened: as §4
[23] = molecular target: Nuclear receptor subfamily 4 group A member 2 (Homo sapiens) (UniProt P43354); assay: Modulation of full length human Nurr1 expressed in SKNBE(2) cells co-transfected with RXRalpha and luciferase reporter plasmid harboring NurRE response element assessed as decrease in luciferase activity at 0.244 to 15.63 uM incubated for 18 by luciferase reporter gene assay; settings: SKNBE2, filed as modulator, dose 0.244-15.63 µM, time 18.0 hrs; procedure, shortened: as §5

CCCCCCCC(=O)c1cc(OC)c(OC)c(OC)c1CC(=O)OCC
Activity (SK-N-BE(2)): Toxic | Activity [1]: inactive | Activity [2]: inactive | Activity [3]: inactive | Activity [4]: inactive | Activity [5]: inactive | Activity [6]: inactive | Activity [7]: inactive | Activity (PC-12 [8]): Toxic | Activity [9]: inactive | Activity (PC-12 [10]): Active | Activity [11]: inactive | Activity [12]: inactive | Activity [13]: inactive | Activity (HEK-293T): Toxic | Activity [14]: inactive | Activity (HEK293T): Active | Activity (SKNBE2): Active

C=C1C(=O)O[C@@H]2C[C@@]3(C)CCCC(=C)[C@@H]3C[C@H]12 [ISOALANTOLACTONE]
Activity (SK-N-BE(2)): Toxic | Activity [15]: Active | Activity [16]: Active | Activity [17]: Active | Activity [18]: Active | Activity (PC-12 [8]): Toxic | Activity [19]: Active | Activity [20]: Active | Activity [21]: Active | Activity [22]: Active | Activity [23]: Active | Activity (PC-12 [10]): Active | Activity (HEK-293T): Toxic | Activity (HEK293T): Active | Activity (SKNBE2): Active
